The results in this text go back to ChEMBL document CHEMBL2062472, “N-(2-oxo-3-oxetanyl)carbamic acid esters as N-acylethanolamine acid amidase inhibitors: synthesis and structure-activity and structure-property relationships” (J Med Chem, 2012).

A short description of series [1]: Apparent half life of the compound in 50% v/v human plasma by HPLC analysis in presence of eserine. Format: ADME, cell-free. The following applies: 50% v/v plasma, with eserine, read-out: t1/2(app). Summed up: (§1)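 Rat or human plasma at 50% (v/v) was preincubated with BNPP, eserine, PMSF, EDTA or vehicle, then compound was added and kept at 37 °C. Aliquots taken at regular time points were quenched with 2 volumes of CH3CN, centrifuged, and analysed by RP-HPLC. Apparent t1/2 came from log[compound]-vs-time regression.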

Series [2] is described as follows: Apparent Half life of the compound in 0.01 M phosphate-buffered saline at pH 7.4. The following applies: read-out: t1/2(app). Format: physicochemical. Summed up: (§2)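 Compound (from DMSO stock; 1% DMSO final) incubated at 1–100 μM final at 37 °C with shaking, ionic strength 0.15 M, in 0.01 M PBS pH 7.4 or 0.01 M phosphate buffer pH 5.0. Aliquots taken over time were analysed by RP-HPLC. Apparent t1/2 came from pseudo-first-order rate constants (linear regression of log[compound] vs time), reported as mean ± SD of three experiments.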

The nature of series [3]: Apparent half life of the compound in 50% v/v human plasma by HPLC analysis in presence of EDTA. Format: ADME, cell-free. The settings on record: 50% v/v plasma, with EDTA, read-out: t1/2(app). Summed up:
as §1

Series [4] is described as follows: Apparent half life of the compound in 50% v/v rat plasma by HPLC analysis in presence of PMSF. In kind it is ADME, cell-free. The settings on record: 50% v/v plasma, with PMSF, read-out: t1/2(app). The gist of the method: as §1
Series [5] is described as follows: Apparent half life of the compound in 50% v/v human plasma by HPLC analysis in presence of BNPP. In kind it is ADME, cell-free. The settings on record: 50% v/v plasma, with BNPP, read-out: t1/2(app). Summed up: as §1
Series [6] can be described thus: Apparent Half life of the compound in 0.01 M phosphate buffer at pH 5 in presence of 3 mM DTT. The following applies: read-out: t1/2(app).
A short description of series [7]: Apparent half life of the compound in 50% v/v human plasma by HPLC analysis. Format: ADME, cell-free. The following applies: 50% v/v plasma, read-out: t1/2(app). Summed up:
as §1

Series [8] is described as follows: Apparent half life of the compound in 50% v/v rat plasma by HPLC analysis in presence of EDTA. Format: ADME, cell-free. The settings on record: 50% v/v plasma, with EDTA, read-out: t1/2(app). The gist of the method:
as §1

Series [9] is described as follows: Apparent half life of the compound in rat plasma by HPLC analysis. Format: ADME, cell-free. The following applies: read-out: t1/2(app) (converted). Summed up:
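Pooled heparinized plasma from male Wistar rats was diluted to 80% (v/v) with PBS pH 7.4. Compound was added at 5–100 μM final (1% DMSO) and incubated at 37 °C with shaking. Aliquots were quenched with 2 volumes of CH3CN, centrifuged, and analysed by RP-HPLC. t1/2 came from log[compound]-vs-time regression, as mean ± SD of three experiments.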

A short description of series [10]: Apparent half life of the compound in 50% v/v rat plasma by HPLC analysis in presence of eserine. The following applies: 50% v/v plasma, with eserine, read-out: t1/2(app). In kind it is ADME, cell-free. The gist of the method:
as §1

The nature of series [11]: Apparent half life of the compound in 50% v/v rat plasma by HPLC analysis. The following applies: 50% v/v plasma, read-out: t1/2(app). In kind it is ADME, cell-free. Summed up: as §1
Series [12] in a line: Apparent half life of the compound in 50% v/v rat plasma by HPLC analysis in presence of BNPP. In kind it is ADME, cell-free. The following applies: 50% v/v plasma, with BNPP, read-out: t1/2(app). Summed up:
as §1

Series [13] is described as follows: Apparent half life of the compound in 50% v/v human plasma by HPLC analysis in presence of PMSF. The settings on record: 50% v/v plasma, with PMSF, read-out: t1/2(app). Format: ADME, cell-free. Summed up:
as §1

Series [14] has as its target Albumin (Bos taurus, UniProt P02769). As to the kind of experiment: Apparent half life of the compound in bovine serum albumin in phosphate-buffered saline at pH 7.4. Format: ADME. The following applies: cattle, read-out: t1/2(app). The gist of the method: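 Compound incubated at 5–100 μM final (1% DMSO) at 37 °C in 20 mg/mL bovine serum albumin in PBS pH 7.4. Aliquots were quenched with 2 volumes of CH3CN, centrifuged, and analysed by RP-HPLC. Apparent t1/2 came from pseudo-first-order regression of log[compound] vs time.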

Series [15] deals with T1, N-acylethanolamine-hydrolyzing acid amidase (Rattus norvegicus, UniProt Q5KTC7).
T1 sequence (Q5KTC7 whole entry): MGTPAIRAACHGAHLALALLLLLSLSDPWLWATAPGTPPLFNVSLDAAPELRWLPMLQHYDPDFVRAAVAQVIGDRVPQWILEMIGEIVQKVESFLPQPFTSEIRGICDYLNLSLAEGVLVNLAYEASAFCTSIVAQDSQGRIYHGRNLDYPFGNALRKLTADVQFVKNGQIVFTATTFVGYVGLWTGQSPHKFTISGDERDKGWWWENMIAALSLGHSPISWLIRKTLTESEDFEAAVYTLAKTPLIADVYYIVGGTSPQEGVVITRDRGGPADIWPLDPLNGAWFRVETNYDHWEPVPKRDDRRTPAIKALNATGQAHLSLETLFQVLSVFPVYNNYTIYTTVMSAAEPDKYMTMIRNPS
As to the kind of experiment: Inhibition of rat recombinant NAAA expressed in HEK293 cells using heptadecenoylethanolamide as substrate after 30 mins by LC/MS analysis. In kind it is cell-based. Summed up: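 Recombinant rat NAAA incubated 30 min at 37 °C in 50 mM sodium hydrogen phosphate buffer pH 5.0 containing 0.1% Triton X-100, 3 mM DTT and heptadecenoylethanolamide substrate (50 mM as printed). The reaction was stopped with cold methanol containing 1 nmol heptadecanoic acid. Product was measured by LC/MS with negative ESI, selected ion monitoring at m/z 267.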

Series [16] can be described thus: Apparent Half life of the compound in 0.01 M phosphate buffer at pH 5. The settings on record: read-out: t1/2(app). Format: physicochemical. Summed up:
as §2

Albumin, sequence (P02769 whole entry): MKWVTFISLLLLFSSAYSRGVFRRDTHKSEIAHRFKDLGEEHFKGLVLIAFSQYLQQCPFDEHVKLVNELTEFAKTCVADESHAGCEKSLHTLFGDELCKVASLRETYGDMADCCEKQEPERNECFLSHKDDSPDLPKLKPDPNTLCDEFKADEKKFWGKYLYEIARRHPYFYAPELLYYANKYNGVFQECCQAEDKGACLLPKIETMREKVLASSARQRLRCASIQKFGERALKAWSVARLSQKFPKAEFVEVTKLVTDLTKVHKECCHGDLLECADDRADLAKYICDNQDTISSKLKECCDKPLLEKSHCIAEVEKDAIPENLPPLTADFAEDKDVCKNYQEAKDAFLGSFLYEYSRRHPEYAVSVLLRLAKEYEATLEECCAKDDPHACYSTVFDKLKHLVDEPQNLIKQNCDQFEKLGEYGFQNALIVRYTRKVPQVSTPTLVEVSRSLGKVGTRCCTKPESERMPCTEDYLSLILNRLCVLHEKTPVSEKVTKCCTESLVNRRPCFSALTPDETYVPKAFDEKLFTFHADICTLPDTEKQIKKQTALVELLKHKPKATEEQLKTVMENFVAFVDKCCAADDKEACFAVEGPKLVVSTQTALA

For `C[C@@H]1OC(=O)[C@@H]1NC(=O)OC(C)(C)C`, the half-life turned out to be 13.8 min in series [1]; 122 min in series [2]; 32 min in series [3]; 7.13 min in series [4]; 4.7 min in series [5]; 147 min in series [6]. In addition, the half-life was 2.99 min in series [7]; 0.34 min in series [8]; 0.183 min in series [9]; 4.19 min in series [10]; 0.53 min in [11]; 3.29 min in series [12]. In addition, the half-life stood at 11.5 min in series [13], 129 min in [14] and 241 min in [16]. Moreover, the IC50 in series [15] was determined as 220 nM.

What is called IC50 is the concentration that gives 50% inhibition.
